# Assay results from different studies.
# Compare with care: the assays were run in different laboratories. pEC50, pIC50, pKd, pKi: −log10 of the molar value.
# RNMT: mRNA cap guanine-N(7) methyltransferase (RNMT, Homo sapiens, UniProt O43148)
# HTR2B: 5-hydroxytryptamine receptor 2B (HTR2B, Homo sapiens, UniProt P41595)
# DHFR: Dihydrofolate reductase (DHFR, Homo sapiens, UniProt P00374)
SMILES,target,assay,measurement,value
CC(=O)N(CC#Cc1cccc(C(N)=O)c1)C[C@H]1C[C@@H](n2ccc3c(Cl)ncnc32)[C@H](O)[C@@H]1O,RNMT,"binding, MST",pKd,< 3.52
O=C(c1cc(C2CCNC2)[nH]n1)N1CCC(c2cccc(Cl)c2)C1 (stereo not shown),HTR2B,"calcium signal, antagonist",pIC50,4.78
COc1cccc(NC(=S)NN=Cc2ccc(N3CCCCC3)cc2)c1,DHFR,"enzyme activity, inhibitor",pIC50,4.65
Cc1ccc(F)c(O)c1CN1CCN(C2CCCC2O)CC1 (stereo not shown),HTR2B,"calcium signal, antagonist",pIC50,6.87
O=C(O)C1=CC(=C(c2ccc(O)c(C(=O)O)c2)c2ccc(O)c(C(=O)O)c2)C=CC1=O,"Guanine nucleotide-binding protein G(i) subunit alpha-3 (GNAI3, Homo sapiens, UniProt P08754)","binding, BLI",pKd,~5.80
N#C[C@@]12C[C@@H]1[C@@H](n1cnc3c(NC4CCCC4)nc(I)nc31)[C@H](O)[C@@H]2O,HTR2B,"ligand displacement, radioligand",pKi,8.37
CCc1oc2c([C@H](CO)N(CC)CC)cccc2c1C,"Lysophosphatidic acid receptor 1 (LPAR1, Homo sapiens, UniProt Q92633)","G protein activation, agonist",pEC50,8.92
NC(=O)c1cccc(C#CCN(CC[C@H](N)C(=O)O)C[C@H]2O[C@@H](n3cnc4c(N)ncnc43)[C@H](O)[C@@H]2O)c1,RNMT,"binding, MST",pKd,4.45
N#C[C@@]12C[C@@H]1[C@@H](n1cnc3c(N[C@@H](C4CCC4)C4CC4)nc(I)nc31)[C@H](O)[C@@H]2O,"5-hydroxytryptamine receptor 2C (HTR2C, Homo sapiens, UniProt P28335)","calcium signal, antagonist",Kb,3.39 nM
Cc1ccc(NC(=S)NN=Cc2ccc(N3CCCCC3)cc2)cc1,DHFR,"enzyme activity, inhibitor",pIC50,4.55
